# “Also recorded” adds a separate entry of the source. Ends that are not written are not given here.
# Tests used:
# HSV-1 (F strain) = test: Post-entry inhibition assay; assay type: cell-based; settings: time of addition experiment, peptide added to cells at 5 μg/mL after HSV-1 infection
# Vero cells [1] = test: MTT cytotoxicity assay; assay type: cell-based, African green monkey; settings: 48 h incubation, 0 to 200 μg/mL
# Summary of the method: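 Vero cells were grown in MEM with 10% FBS at 37 ℃ and 5% CO2, seeded and cultured for 24 h. Medium was then replaced with fresh medium holding peptide at 0–200 μg/mL for 48 h at 37 ℃. MTT stock (5 mg/mL in PBS) was added for 4 h. Formazan was dissolved in DMSO for 10 min at room temperature and absorbance read at 570 nm.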
# Vero cells [2] = test: Cellular uptake and localization of FITC-labeled peptides; assay type: cell-based, African green monkey; settings: N-terminus FITC-labeled peptide, 10 μg/mL, 24 h at 37 ℃; confocal microscopy and flow cytometry (average FITC intensity)
substance,measurement,setting,value
LWHHIWHFVHHLI-NH2 [Eval418-FH5],inhibitory rate of plaque formation when added after HSV-1 infection,HSV-1 (F strain),29.72%
same,CC50 (50% cytotoxicity concentration),Vero cells [1],106.68 µg/mL
same,cellular uptake in Vero cells,Vero cells [2],significant cellular uptake; also recorded: considerable cellular uptake

# Reference: publication PMC5743469 (Theranostics, 2018)
